Experimental data of several laboratories.
Target: Mitogen-activated protein kinase kinase kinase 20 (MAP3K20, Homo sapiens, UniProt Q9NYL2)

Structure (SMILES)	read-out	method	tested at	remaining binding [%]
C[C@@H](c1cccc(C#N)c1)n1cc(Cl)cc(C(N)=O)c1=N	cell-free assay	competition with immobilised ligand	1 µM	71
O=C(Nc1c[nH]nc1C(=O)NC1CCNCC1)c1cc(F)cc(F)c1	binding	competition with immobilised ligand	1 µM	100
O=C(NCc1ncc(C(F)(F)F)cc1Cl)c1ccc2c(c1)C1(CCS(=O)(=O)CC1)[C@H](C1CC1)N2S(=O)(=O)c1ccc(F)cc1	cell-free assay	competition with immobilised ligand	1 µM	100
CN(C)c1ncc(F)c(-c2cnn3ncccc23)n1	binding	–	1 µM	96
CCN1CCN(Cc2ccc(C(=O)Nc3ccc(C)c(Oc4ccc5c(c4)CC(=O)N5)c3)cc2C(F)(F)F)CC1	binding	competition with immobilised ligand	1 µM	100
CN(C)c1nccc(-c2cnn3ncccc23)n1	binding	–	1 µM	100
CS(=O)(=O)NCC[C@H](NC(=O)c1cncc2c1cnn2-c1ccc(F)cc1)c1ccnc(S(C)(=O)=O)c1	cell-free assay	competition with immobilised ligand	1 µM	88
N[C@H]1CCN(c2nccc(-c3cnn4ncccc34)n2)C1	binding	–	1 µM	99
O=C(c1ccc(Nc2ncc(Cl)c(-c3ccc(Cl)s3)n2)cc1)N1CCC(N2CCCC2)CC1	binding	competition with immobilised ligand	1 µM	65
CN(C(=O)c1ccccc1)c1cc(N(C)c2ccc3c(c2)CCc2ccc(C(=O)NCCN4CCOCC4)cc2C3=O)ccc1F	cell-free assay	competition with immobilised ligand	1 µM	82
Nc1ncc2c(n1)-c1c([nH]c3ccc(C#CC4CC4)cc13)CCCC2	binding	competition with immobilised ligand	1 µM	93
Cc1c(NC(=O)c2cc(C(N)=O)nc3cc(F)ccc23)c(C(F)(F)F)nn1Cc1ccc(C#N)cc1	cell-free assay	competition with immobilised ligand	1 µM	100
Cc1cnn2ncc(-c3ccnc(N(C)C)n3)c2c1	binding	–	1 µM	95
Cc1cc(-n2nc(Cc3cc(F)cc(C(F)(F)F)c3)nc2C)ccc1C(N)=O	cell-free assay	competition with immobilised ligand	1 µM	99
O=C(c1ccc(Nc2nccc(-c3cc4ccccc4s3)n2)cc1)N1CCC(N2CCCC2)CC1	binding	competition with immobilised ligand	1 µM	69
C[C@@H]1CCN(c2nccc(-c3cnn4ncccc34)n2)C1	binding	–	1 µM	100
O=C(NCCCN1CCOCC1)c1ccc(Nc2ncc(Cl)c(-c3ccc(Cl)s3)n2)cc1	binding	competition with immobilised ligand	1 µM	69
CC1CCCN1c1nccc(-c2cnn3ncccc23)n1 (stereo not shown)	binding	–	1 µM	100
COc1cnc(Nc2cccc(S(N)(=O)=O)c2)nc1N1CCN(c2ccccc2)CC1	binding	competition with immobilised ligand	1 µM	100
CCCOc1ccc([C@@H]2[C@@H](C(=O)O)[C@H](c3ccc4c(c3)OCO4)CN2CC(=O)Nc2c(CC)cccc2CC)cc1	cell-free assay	competition with immobilised ligand	1 µM	100
FC(F)(F)Oc1cccc(-c2cnc3ccc(-c4ccncc4)nn23)c1	binding	competition with immobilised ligand	5 µM	20
C=CC(=O)N1CCC(C(=O)NCC(=O)N2CCN(c3nc(-c4cnc(N)nc4C(F)F)nc(N4CCOCC4)n3)CC2)CC1	binding	competition with immobilised ligand	1 µM	100
